Assay type in all cases: cell-based
Assay [1] concerns the target rat mGluR1 (Rattus norvegicus, UniProt P23385). A digest of the protocol: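 Rat mGluR1 stably expressed in BHK cells. Test compound run as a full 1:3 serial-dilution concentration–response, top final concentration 30 μM. Cells preincubated ~2.5 min with compound, then given an EC20 glutamate concentration, then EC80 glutamate 2 min later. Antagonism taken as blockade of the EC80 response. Data normalized to percent maximal glutamate response.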

Assay [2] has as its system other mGluR subtypes. Kind of assay: selectivity against all of the mGluR subtypes. The note with it: 10 μM compound. A digest of the protocol:
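Rat mGluR2, -3, -7, -8 and human mGluR6 were stably expressed in HEK cells coexpressing GIRK1/2. Rat mGluR5 was in HEK cells and rat mGluR1 in BHK cells. Cells received 10 μM final test compound or vehicle, then a full agonist concentration-response (glutamate; L-AP4 for mGluR7). mGluR1 instead: 1:3 compound series to 30 μM top final, EC20 then EC80 glutamate, blockade of EC80 response. Normalized to % Glu Max, triplicate.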

Assay [3] concerns the target T1, human mGluR4 (Homo sapiens, UniProt Q14833). Kind of assay: calcium mobilization potency assay. The following applies: for fold increase in potency against hmGluR4: compared to PHCCC / (−)-PHCCC.
The target in assay [4] is T1, human mGluR4. The following applies: compared to (−)-PHCCC.

Entries after “also recorded” stand apart in the source; their conditions may differ.

T1 sequence (Q14833 33-912): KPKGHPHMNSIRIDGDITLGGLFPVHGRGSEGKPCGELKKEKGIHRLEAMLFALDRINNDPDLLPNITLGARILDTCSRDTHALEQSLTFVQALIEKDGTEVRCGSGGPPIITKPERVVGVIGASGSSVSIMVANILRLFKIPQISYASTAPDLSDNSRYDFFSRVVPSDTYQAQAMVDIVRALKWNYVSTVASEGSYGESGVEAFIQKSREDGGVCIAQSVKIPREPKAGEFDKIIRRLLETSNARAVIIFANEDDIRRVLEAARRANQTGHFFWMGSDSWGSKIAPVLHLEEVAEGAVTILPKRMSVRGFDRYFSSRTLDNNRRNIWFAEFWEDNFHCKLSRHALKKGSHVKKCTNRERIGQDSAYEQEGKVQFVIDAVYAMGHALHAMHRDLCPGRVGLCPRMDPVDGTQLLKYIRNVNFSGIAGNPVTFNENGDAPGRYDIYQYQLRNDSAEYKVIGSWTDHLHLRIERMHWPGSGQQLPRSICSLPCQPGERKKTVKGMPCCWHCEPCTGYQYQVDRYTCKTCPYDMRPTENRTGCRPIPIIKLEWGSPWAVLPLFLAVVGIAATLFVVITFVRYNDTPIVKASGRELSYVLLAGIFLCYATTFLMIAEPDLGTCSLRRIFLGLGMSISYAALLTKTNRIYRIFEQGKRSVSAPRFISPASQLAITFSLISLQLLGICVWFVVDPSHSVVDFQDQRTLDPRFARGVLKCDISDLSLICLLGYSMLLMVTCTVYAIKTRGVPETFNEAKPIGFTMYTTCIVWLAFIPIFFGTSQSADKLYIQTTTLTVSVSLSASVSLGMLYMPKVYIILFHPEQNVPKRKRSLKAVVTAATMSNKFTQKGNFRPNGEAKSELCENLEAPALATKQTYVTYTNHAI
rat mGluR1, sequence (P23385 19-1199): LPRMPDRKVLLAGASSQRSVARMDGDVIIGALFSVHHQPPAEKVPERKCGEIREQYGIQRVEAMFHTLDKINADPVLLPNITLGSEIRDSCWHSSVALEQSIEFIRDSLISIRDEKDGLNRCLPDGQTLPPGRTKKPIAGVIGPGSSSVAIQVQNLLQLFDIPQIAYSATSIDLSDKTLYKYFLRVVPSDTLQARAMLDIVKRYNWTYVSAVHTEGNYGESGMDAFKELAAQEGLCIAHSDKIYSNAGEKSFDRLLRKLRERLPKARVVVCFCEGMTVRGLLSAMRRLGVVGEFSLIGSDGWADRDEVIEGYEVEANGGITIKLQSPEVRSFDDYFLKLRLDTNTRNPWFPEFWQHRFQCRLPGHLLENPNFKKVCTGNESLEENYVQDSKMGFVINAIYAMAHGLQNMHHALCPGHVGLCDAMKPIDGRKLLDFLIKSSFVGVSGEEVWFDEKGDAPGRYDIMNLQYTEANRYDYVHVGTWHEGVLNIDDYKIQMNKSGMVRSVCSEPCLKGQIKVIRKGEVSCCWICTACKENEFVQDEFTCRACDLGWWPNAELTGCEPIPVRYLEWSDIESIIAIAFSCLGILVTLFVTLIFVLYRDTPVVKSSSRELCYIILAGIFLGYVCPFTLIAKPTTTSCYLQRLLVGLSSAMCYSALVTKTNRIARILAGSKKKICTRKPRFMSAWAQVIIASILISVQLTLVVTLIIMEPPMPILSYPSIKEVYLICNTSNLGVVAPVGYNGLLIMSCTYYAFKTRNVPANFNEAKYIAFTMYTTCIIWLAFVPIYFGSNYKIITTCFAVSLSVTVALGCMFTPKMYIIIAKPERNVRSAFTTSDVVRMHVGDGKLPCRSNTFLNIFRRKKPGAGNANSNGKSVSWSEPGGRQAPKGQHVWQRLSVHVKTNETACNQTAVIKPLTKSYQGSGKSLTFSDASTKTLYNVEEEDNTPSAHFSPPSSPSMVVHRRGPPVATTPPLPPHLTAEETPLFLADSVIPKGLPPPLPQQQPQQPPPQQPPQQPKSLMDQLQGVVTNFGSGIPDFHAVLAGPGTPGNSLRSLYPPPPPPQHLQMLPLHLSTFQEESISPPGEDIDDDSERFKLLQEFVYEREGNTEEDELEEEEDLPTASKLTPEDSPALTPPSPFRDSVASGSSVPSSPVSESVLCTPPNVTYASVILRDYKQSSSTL

Consider `O=C(Nc1ccccc1)C12CC1/C(=N\O)c1ccccc1O2` (racemic) [(±)-PHCCC, PHCCC], for which the “% Glu Max (mGluR1)” value in assay [1] (rat mGluR1, normalized to percent maximal glutamate response) was found to be 23%. The IC50 in assay [1] (read-out: mGluR1 IC50) turned out to be 2.1 µM.
On to `O=C(Nc1ccccn1)C12CC1/C(=N\O)c1ccccc1O2` (single isomer, unassigned; (-)) [(−)-10c], for which the “activity against the other mGluR subtypes tested” value in assay [2] is listed as “devoid of activity”. Besides, the “agonist activity of compound added alone” value in assay [3] (30 μM compound alone, before glutamate addition, calcium mobilization) is “do not exhibit agonist activity; also recorded: only act in the presence of glutamate”. Moreover, the “agonist activity of compound added alone at higher concentrations” value in assay [3] (>30 μM compound alone, data not shown) was “some intrinsic agonist activity”. In addition, the “fold increase in potency against hmGluR4” value is on record as > 4 fold in assay [3] (listed as 10c) and 4 fold in assay [3] (listed as (-)-10c). In assay [4], the “fold enhancement in efficacy” value was 2 fold.
For the compound `O=C(Nc1ccccn1)C12CC1/C(=N\O)c1ccccc1O2` (stereo not shown) [Compound 5i, (E)-7-(Hydroxyimino)-N-(pyridin-2-yl)-1,1a,7,7a-tetrahydrocyclopropa[b]chromene-1a-carboxamide], the concentration for a half-maximal effect (EC50) in assay [3] came to 0.87 µM. For the same compound, in assay [1] (result in words, NAM=negative allosteric modulator), the mGluR1 activity entry is reported as “devoid of any mGluR1 activity”.

What is called IC50 is the concentration that inhibits the measured activity by half. Broadly, the EC50 is the midpoint of the concentration-response curve.

The record behind these values is article PMC2889702 (ACS chemical neuroscience, 2010).
